ChEMBL document CHEMBL1138562, “2,3-Disubstituted-1,4-naphthoquinones, 12H-benzo[b]phenothiazine-6,11-diones and related compounds: synthesis and biological evaluation as potential antiproliferative and antifungal agents” (2009)
Converted amounts (≈) assume the structure as drawn. The source made the active and inactive calls. The rule behind the calls is not given here.

Experiments:
HeLa [1] = experiment: Antiproliferative activity against human HeLa cells at 20 uM after 24 hrs by sulforhodamine B assay; format: functional
Outline: (§1)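 HeLa cells grown in Eagle's MEM with 10% FBS at 37 °C under 5% CO2. Seeded at 1 × 10⁵ cells/mL and medium replaced after 24 h. Compounds added from DMSO stocks (final DMSO below 0.1%; DMSO vehicle as control) for one cell cycle (24 h). Cells stained with 0.4% sulforhodamine B and protein-bound dye read at 560 nm.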

HeLa [2] = experiment: Antiproliferative activity against human HeLa cells at 5 uM after 24 hrs by sulforhodamine B assay; format: functional; outline: as §1
HeLa [3] = experiment: Antiproliferative activity against human HeLa cells at 1 uM after 24 hrs by sulforhodamine B assay; format: functional; outline: as §1
Candida albicans = experiment: Antifungal activity against Candida albicans after 48 hrs by micro broth dilution method; format: functional
Outline: (§2)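 Micro broth dilution per NCCLS in RPMI 1640 buffered with MOPS. Inoculum 1-5 × 10³ cells/mL. Plates kept in a moist chamber at 35 °C. Absorbance read at 492 nm after 48 h (C. albicans, C. parapsilosis), 72 h (A. fumigatus, S. schenckii, C. neoformans) or 96 h (T. mentagrophytes). MIC taken as 90% growth inhibition versus control.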

Cryptococcus neoformans = experiment: Antifungal activity against Cryptococcus neoformans after 72 hrs by micro broth dilution method; format: functional; outline: as §2
Sporothrix schenckii = experiment: Antifungal activity against Sporothrix schenckii after 72 hrs by micro broth dilution method; format: functional; outline: as §2
[4] = tested on: Trichophyton mentagrophytes; experiment: Antifungal activity against Trichophyton mentagrophytes after 96 hrs by micro broth dilution method; format: functional; outline: as §2
Aspergillus fumigatus = experiment: Antifungal activity against Aspergillus fumigatus after 72 hrs by micro broth dilution method; format: functional; outline: as §2
Candida parapsilosis = experiment: Antifungal activity against Candida parapsilosis ATCC 22019 after 48 hrs by micro broth dilution method; format: functional; conditions: Lodderomyces parapsilosis, ATCC 22019, 48 h; outline: as §2
HeLa [5] = experiment: Induction of apoptosis in human HeLa cells at 5 uM after 24 hrs by annexin 5-propidium iodide staining mathod; format: functional, cell-based
Outline: (§3)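 HeLa cells grown on coverslips at 5 × 10⁴ cells/mL and incubated 24 h with 5 µM compound. Stained with FITC-Annexin V (early apoptosis) and propidium iodide (late apoptosis/necrosis) using a kit. Imaged by DIC for morphology and by fluorescence.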

HeLa [6] = experiment: Induction of apoptosis in human HeLa cells assessed as morphological changes at 5 uM after 24 hrs by differential interference contrast microscopy; format: functional, cell-based; outline: as §3
HeLa [7] = experiment: Induction of apoptosis in human HeLa cells assessed as blockade of cell cycle progression at mitosis after 24 hrs; format: functional, cell-based
Outline: (§4)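 HeLa cells grown on coverslips and exposed 24 h to compound (5, 10, 20 µM or none). Microtubules stained with mouse anti-α-tubulin and FITC anti-mouse IgG, chromosomes with DAPI. Mitotic cells scored by fluorescence microscopy.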

HeLa [8] = experiment: Antiproliferative activity against human HeLa cells at 34 uM after 24 hrs by sulforhodamine B assay; format: functional
HeLa [9] = experiment: Induction of apoptosis in human HeLa cells assessed as cell population at mitosis at 5 uM after 24 hrs; format: functional; outline: as §4
HeLa [10] = experiment: Induction of apoptosis in human HeLa cells assessed as cell population at mitosis at 10 uM after 24 hrs; format: functional; outline: as §4
HeLa [11] = experiment: Induction of apoptosis in human HeLa cells assessed as cell population at mitosis at 20 uM after 24 hrs; format: functional; outline: as §4

Compound | inhibition at 20 µM (HeLa [1]) | inhibition at 5 µM (HeLa [2]) | inhibition at 1 µM (HeLa [3]) | MIC (Candida albicans) | MIC (Cryptococcus neoformans) | MIC (Sporothrix schenckii) | MIC [4] | MIC (Aspergillus fumigatus) | MIC (Candida parapsilosis) | Activity (HeLa [5]) | Activity (HeLa [6]) | Activity (HeLa [7]) | inhibition at 34 µM (HeLa [8]) | Activity (HeLa [9]) | Activity (HeLa [10]) | Activity (HeLa [11])
O=C1C(Cl)=C(Cl)C(=O)c2ccccc21 [Dichlon] | 49% | 43% | 28% | 0.78 µg/mL (≈ 3.44 µM) | 3.12 µg/mL (≈ 13.7 µM) | 0.78 µg/mL (≈ 3.44 µM) | 1.56 µg/mL (≈ 6.87 µM) | 1.56 µg/mL (≈ 6.87 µM) | 1.56 µg/mL (≈ 6.87 µM) | – | – | – | – | – | – | –
O=C1C(Sc2ccccc2)=C(Sc2ccccc2)C(=O)c2ccccc21 | 100% | 60% | 51% | > 50 µg/mL | > 50 µg/mL | 50 µg/mL (≈ 134 µM) | > 50 µg/mL | > 50 µg/mL | > 50 µg/mL | Active | Active | inactive | – | – | – | –
OC(Cn1cncn1)(Cn1cncn1)c1ccc(F)cc1F [FLUCONAZOLE] | – | – | – | 1 µg/mL (≈ 3.27 µM) | 1 µg/mL (≈ 3.27 µM) | 2 µg/mL (≈ 6.53 µM) | 0.5 µg/mL (≈ 1.63 µM) | 2 µg/mL (≈ 6.53 µM) | 2 µg/mL (≈ 6.53 µM) | – | – | – | – | – | – | –
COc1ccc2[nH]c3c(=O)c4ccccc4c(=O)c=3sc2c1 | 77% | 20% | 8.5% | > 50 µg/mL | > 50 µg/mL | > 50 µg/mL | 50 µg/mL (≈ 162 µM) | > 50 µg/mL | > 50 µg/mL | – | – | – | – | – | – | –
O=c1c2[nH]c3ccccc3sc=2c(=O)c2ccccc12 | 42% | 6.5% | 5.5% | > 50 µg/mL | > 50 µg/mL | 50 µg/mL (≈ 179 µM) | > 50 µg/mL | > 50 µg/mL | > 50 µg/mL | – | – | – | – | – | – | –
COc1ccc2c(c1OC)C(=O)O[C@@H]2[C@H]1c2c(cc3c(c2OC)OCO3)CCN1C [NOSCAPINE] | – | – | – | – | – | – | – | – | – | – | – | – | 50% | – | – | –
O=c1c2[nH]c3ccc4ccccc4c3sc=2c(=O)c2ccccc12 | 42% | 19% | 12% | > 50 µg/mL | > 50 µg/mL | 50 µg/mL (≈ 152 µM) | > 50 µg/mL | > 50 µg/mL | > 50 µg/mL | – | – | – | – | – | – | –
COc1cccc(SC2=C(Cl)C(=O)c3ccccc3C2=O)c1 | 74% | 48% | 39% | 25 µg/mL (≈ 75.6 µM) | 25 µg/mL (≈ 75.6 µM) | 3.12 µg/mL (≈ 9.43 µM) | 3.12 µg/mL (≈ 9.43 µM) | 25 µg/mL (≈ 75.6 µM) | 25 µg/mL (≈ 75.6 µM) | – | – | – | – | – | – | –
O=C1C(Cl)=C(Sc2ccccc2)C(=O)c2ccccc21 | 73% | 29% | 15% | 6.25 µg/mL (≈ 20.8 µM) | 6.25 µg/mL (≈ 20.8 µM) | 1.56 µg/mL (≈ 5.19 µM) | 1.56 µg/mL (≈ 5.19 µM) | 12.5 µg/mL (≈ 41.6 µM) | 6.25 µg/mL (≈ 20.8 µM) | – | – | – | – | – | – | –
COc1cccc(SC2=C(Sc3cccc(OC)c3)C(=O)c3ccccc3C2=O)c1 | 100% | 76% | 64% | > 50 µg/mL | > 50 µg/mL | > 50 µg/mL | 50 µg/mL (≈ 115 µM) | > 50 µg/mL | > 50 µg/mL | Active | Active | – | – | 3.5% | 3.8% | 4.2%
O=C1C(Sc2cccc3ccccc23)=C(Sc2cccc3ccccc23)C(=O)c2ccccc21 | 46% | 30% | 22% | > 50 µg/mL | > 50 µg/mL | > 50 µg/mL | > 50 µg/mL | > 50 µg/mL | > 50 µg/mL | – | – | – | – | – | – | –
Clc1ccc(COC(Cn2ccnc2)c2ccc(Cl)cc2Cl)c(Cl)c1 (stereo not given) [MICONAZOLE] | – | – | – | 25 µg/mL (≈ 60.1 µM) | 12.5 µg/mL (≈ 30 µM) | – | < 0.78 µg/mL | 12.5 µg/mL (≈ 30 µM) | – | – | – | – | – | – | – | –
NYSTATIN | – | – | – | 7.8 µg/mL | 3.5 µg/mL | 13.2 µg/mL | – | – | – | – | – | – | – | – | – | –
C[C@@H]1[C@H](O)[C@@H](C)/C=C/C=C/C=C/C=C/C=C/C=C/C=C/[C@H](O[C@@H]2O[C@H](C)[C@@H](O)[C@H](N)[C@@H]2O)C[C@@H]2O[C@](O)(C[C@@H](O)C[C@@H](O)[C@H](O)CC[C@@H](O)C[C@@H](O)CC(=O)O[C@H]1C)C[C@H](O)[C@H]2C(=O)O [AMPHOTERICIN B] | – | – | – | 0.39 µg/mL (≈ 0.422 µM) | 0.78 µg/mL (≈ 0.844 µM) | – | 1.56 µg/mL (≈ 1.69 µM) | – | – | – | – | – | – | – | – | –
O=C1C(Cl)=C(Sc2cccc3ccccc23)C(=O)c2ccccc21 | 69% | 22% | 0% | 50 µg/mL (≈ 143 µM) | 50 µg/mL (≈ 143 µM) | 6.25 µg/mL (≈ 17.8 µM) | 6.25 µg/mL (≈ 17.8 µM) | 50 µg/mL (≈ 143 µM) | 50 µg/mL (≈ 143 µM) | – | – | – | – | – | – | –
